Measured values taken from ChEMBL document CHEMBL2331480, “Novel naphthoquinone derivatives: synthesis and activity against human African trypanosomiasis” (Bioorg Med Chem Lett, 2013).

How the values were obtained:
L6 = assay: Cytotoxicity against rat L6 cells after 72 hrs by SRB assay; format: cell-based; details: L6, 72 h
In short: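 L-6 rat skeletal myoblasts seeded at 2 × 10^3 cells/100 µL in DMEM with 10% heat-inactivated FBS onto threefold serially diluted compounds, with solvent blanks; 72 h at 37 °C, 5% CO2. Cells fixed with TCA (10% final, 4 °C, 1 h), stained 45 min with 0.4% SRB in 1% acetic acid, dye solubilized in 10 mM Tris base pH 10.5.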

[1] = test system: Trypanosoma brucei rhodesiense; assay: Antitrypanosomal activity against Trypanosoma brucei rhodesiense after 48 hrs by CellTiter-Glo assay; format: functional, organism-based
In short: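 T. b. rhodesiense bloodstream forms isolated from infected blood (citrate-glucose anticoagulant, diluted in HMI-9, low-speed spin), grown at 37 °C, 5% CO2 in HMI-9 with 10% heat-inactivated FBS and 10% Serum Plus. Compounds in DMSO pin-transferred onto diluted culture; 48 h at 37 °C; CellTiter-Glo read […] as percent of control; IC50 calculated.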

Structure (SMILES)	IC50 [1] [µM]	IC50 (L6) [µM]
Cc1ccc(NC2=C(Cl)C(=O)c3ccccc3C2=O)cc1	20	> 450
O=C1C(Cl)=C(Nc2ccccc2)C(=O)c2ccccc21	0.17	417
O=C1C(Nc2ccccc2C(F)(F)F)=C(Nc2ccccc2C(F)(F)F)C(=O)c2ccccc21	0.45	292
O=C1C(Cl)=C(Nc2ccccc2C(F)(F)F)C(=O)c2ccccc21	0.15	307
O=C1C(Cl)=C(Nc2ccccc2C(F)(F)F)C(=O)c2c1cccc2[N+](=O)[O-]	0.07	75
O=C1C(Nc2ccc(C(F)(F)F)cc2)=C(Cl)C(=O)c2c1cccc2[N+](=O)[O-]	0.8	115
O=C1C(Nc2ccccc2)=C(Nc2ccccc2)C(=O)c2ccccc21	0.67	378
Cc1ccc(NC2=C(Nc3ccc(C)cc3)C(=O)c3ccccc3C2=O)cc1	24	> 450
Cc1cccc(NC2=C(Cl)C(=O)c3ccccc3C2=O)c1	18	> 450
Cc1ccccc1NC1=C(Nc2ccccc2C)C(=O)c2c(cccc2[N+](=O)[O-])C1=O	7	186
Cc1ccc(NC2=C(Nc3ccc(C)cc3)C(=O)c3c(cccc3[N+](=O)[O-])C2=O)cc1	12	172
Cc1ccc(NC2=C(Cl)C(=O)c3c(cccc3[N+](=O)[O-])C2=O)cc1	6	169
Cc1cccc(NC2=C(Nc3cccc(C)c3)C(=O)c3c(cccc3[N+](=O)[O-])C2=O)c1	15	195

Continued by falling IC50 [1], values first:

IC50 [1] [µM]	Structure (SMILES)	IC50 (L6) [µM]
21	Cc1cccc(NC2=C(Nc3cccc(C)c3)C(=O)c3ccccc3C2=O)c1	> 450
20	Cc1ccccc1NC1=C(Nc2ccccc2C)C(=O)c2ccccc2C1=O	> 450
18	Cc1ccccc1NC1=C(Cl)C(=O)c2ccccc2C1=O	> 450
11	Cc1cccc(NC2=C(Cl)C(=O)c3c(cccc3[N+](=O)[O-])C2=O)c1	223
10	Cc1cccc(NC2=C(Cl)C(=O)c3cccc([N+](=O)[O-])c3C2=O)c1	214
8	Cc1ccc(NC2=C(Cl)C(=O)c3cccc([N+](=O)[O-])c3C2=O)cc1	186
4	O=C1C(Nc2ccc(C(F)(F)F)cc2)=C(Nc2ccc(C(F)(F)F)cc2)C(=O)c2c1cccc2[N+](=O)[O-]	97
4	Cc1ccccc1NC1=C(Cl)C(=O)c2cccc([N+](=O)[O-])c2C1=O	195
3	Cc1ccccc1NC1=C(Cl)C(=O)c2c(cccc2[N+](=O)[O-])C1=O	210
2	O=C1C(Nc2ccc(C(F)(F)F)cc2)=C(Nc2ccc(C(F)(F)F)cc2)C(=O)c2ccccc21	276
2	O=C1C(Cl)=C(Nc2ccc(C(F)(F)F)cc2)C(=O)c2c1cccc2[N+](=O)[O-]	121
0.8	O=C1C(Cl)=C(Nc2ccc(C(F)(F)F)cc2)C(=O)c2ccccc21	292
0.09	O=C1C(Nc2ccccc2C(F)(F)F)=C(Nc2ccccc2C(F)(F)F)C(=O)c2c1cccc2[N+](=O)[O-]	88
0.05	O=C1C(Nc2ccccc2C(F)(F)F)=C(Cl)C(=O)c2c1cccc2[N+](=O)[O-]	95
